Sampled rows, rich in hits. Any-hit rate of the full collection: about 1.6%.
VLA-4 inh: inhibition in a human VLA-4 binding assay; P13612; VLA-4 expressing cells, ligand binding flow cytometry; inhibition, % (about 7 µM as worked out from the volumes in the protocol); 330,000 compounds, 0.2% hits; AID 2557; in the data active = inhibition above about 50%
NR2E3 ag-1: agonists of human nuclear receptor NR2E3; GST-NR2E3/biotin-RetCOR TR-FRET, 1536-well; inhibition of corepressor binding, % at 4.78 µM; 320,000 compounds, 0.12% hits; AID 2300;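 active = percent inhibition above the cutoff of mean plus 3 SD of all tested compounds, set per screening campaign, cut at about 20% in these data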
Target sequence (Q9Y5X4 whole entry, looked up): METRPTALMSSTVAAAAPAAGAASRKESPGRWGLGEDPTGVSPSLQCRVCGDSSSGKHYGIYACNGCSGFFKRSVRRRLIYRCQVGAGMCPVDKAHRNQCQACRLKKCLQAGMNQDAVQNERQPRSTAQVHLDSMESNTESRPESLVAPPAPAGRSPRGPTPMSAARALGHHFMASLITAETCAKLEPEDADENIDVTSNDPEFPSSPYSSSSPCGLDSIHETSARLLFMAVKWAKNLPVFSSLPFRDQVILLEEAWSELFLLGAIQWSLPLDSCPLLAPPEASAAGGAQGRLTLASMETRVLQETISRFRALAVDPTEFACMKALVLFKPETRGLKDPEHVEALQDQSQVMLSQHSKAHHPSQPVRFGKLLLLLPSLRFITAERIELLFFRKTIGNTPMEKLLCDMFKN
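Test system – NR2E3–RetCOR corepressor complex · Quantity – NR2E3 fusion 1.35 nM · Buffer or medium – Tris pH 7.5 · Incubation – Compound–protein incubation for 5 h at 4 °C · Technique – TR-FRET, Eu(K)-anti-GST donor, streptavidin-D2 acceptor, ex 340, em 617/671 nm · Evaluation – percent inhibition of 671/617 nm emission ratio versus biotin and DMSO controls · Plate – 1536-well format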
PG9 Ab binder: binds the HIV-1 gp120 antibody PG9; TR-FRET gp120-PG9 antibody binding; inhibition, % at 6.7 µM; 360,000 compounds, 0.43% hits; AID 624416; in the data active = inhibition above about 8.5%
Rev-erbA mod: modulators of human Rev-erb alpha DNA binding | activity, % at 10 µM | AID 1259318 | 370,000 compounds, 0.79% hits | Rev-erbα–FITC-DNA binding, fluorescence polarization, 90 min;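 active = activity above about 14%, limit read from the data; passing the limit was not always enough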
NR2E3 ag-2: agonists of human NR2E3 nuclear receptor | CHO-S Gal4-NCOR/VP16-NR2E3 two-hybrid, luciferase | 360,000 compounds, 0.35% hits | Q9Y5X4 | inhibition of corepressor binding, % at 3.98 µM | AID 602229;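 active = inhibition above the mean of all tested compounds plus 3 SD, cut at about 70% in these data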;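 also: higher means lower luciferase signal from less NR2E3 corepressor binding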
NR2E3 ag confirm: NR2E3 agonism confirmed in two-hybrid assay | CHO-S mammalian two-hybrid NR2E3-NCOR, luciferase luminescence | shares compounds with NR2E3 ag-2 | inhibition, % at 3.98 µM | 2,300 compounds, 51% hits;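 active = average inhibition above a cutoff equal to the mean inhibition of all tested compounds plus one SD, cut at about 70% in these data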
GAL4-VP16 luc: GAL4-VP16 reporter inhibition in NR2E3 agonist counterscreen. shares compounds with NR2E3 ag-2. 2,300 compounds, 29% hits. CHO-S GAL4-VP16 luciferase reporter, luminescence. inhibition, % at 3.98 µM;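 active = mean inhibition above a cutoff equal to the average over all tested compounds plus one standard deviation, cut at about 70% in these data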;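 also: luciferase from a UAS reporter driven by GAL4-VP16 transactivation; higher means less reporter light so more repression of VP16 activity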
Hits are given with their value; . = inactive; / = no result given.

SMILES | VLA-4 inh | NR2E3 ag-1 | PG9 Ab binder | Rev-erbA mod | NR2E3 ag-2 | NR2E3 ag confirm | GAL4-VP16 luc
Cc1cc(C(=O)OCC(=O)Nc2ccc(F)cc2)c(C)o1 | . | . | . | . | 73.7 | . | .
Cc1ccc(C(=O)c2cc([N+](=O)[O-])ccc2N2CCCCC2)cc1 | . | . | . | . | . | / | /
Cc1nc(CN(C)C(=O)c2cc(COc3ccc4ncccc4c3)on2)cs1 | . | . | . | . | . | 87.3 | 77.7
CN(C)c1ccc(CNc2ncnc3sccc23)cc1 | . | . | . | . | 99.0 | 93.0 | .
CCN1CCCCC(NC(=O)c2ccccc2)C1=O (centres undefined) | / | / | / | . | / | / | /
O=C(c1ccccc1)c1nn(-c2ccc(Cl)cc2)c(=O)cc1C(F)(F)F | . | . | . | . | 107.7 | 93.2 | .
CC1COc2c(N3CCN(C)CC3)c(F)cc3c(=O)c(C(=O)O)cn1c23 (centres undefined) | . | . | . | . | . | / | /
Cc1nc2ncnn2c(N2CCN(c3cccc(C(F)(F)F)c3)CC2)c1C | . | . | . | . | 71 | 72 | .
O=C(Nc1cccnc1)NC1CCCCC1 | . | . | . | . | . | / | /
Cc1cccc(NS(=O)(=O)c2ccc(C3CCCCC3)cc2)c1 | . | . | . | . | 70 | 93 | 79
NC(=S)N=Nc1c(O)n(CCCl)c2ccc(Cl)cc12 | . | . | . | . | . | . | .
COc1ccccc1Nc1nc2c(C)cccc2cc1C#N | . | . | . | . | . | / | /
CCN1/C(=C2/SC(=S)N(C)C2=O)C=Cc2cc(C)ccc21 | . | . | . | . | . | / | /
COc1ccccc1CNc1nc(NCc2ccc(C)cc2C)c2sccc2n1 | / | / | / | / | . | . | .
CC(C)c1ccc(/C=N/Nc2cc(N3CCOCC3)nc(N3CCOCC3)n2)cc1 | . | . | . | . | . | / | /
CCOC(=O)c1cnc(-n2nc(C)cc2C)nc1NC1CCCCC1 | . | . | . | . | 92.8 | 91.4 | .
Cc1cc2nc(-c3cccc(Br)c3)c(Cc3cccc(Cl)c3)n2c(C)c1Br | / | / | . | . | . | / | /
O=C1c2cc([N+](=O)[O-])ccc2-c2cc(Br)c(N=C(NO)C(F)(F)F)cc21 | / | / | . | . | 101 | 97 | .
Cn1nc(C(F)(F)F)c2cc(C(=O)Nc3ccc(C(F)(F)F)cc3)sc21 | . | . | . | . | . | / | /
CCCc1cc(=O)n2[nH]cc(-c3ccc(Cl)cc3)c2n1 | . | / | . | . | 93.3 | 98.2 | 70.9
CC(C)(C)c1ccc(CC(=O)N2CCC2(C)C(=O)Nc2cnc3ccccc3c2)cc1 (centres undefined) | / | / | . | . | . | . | .
Cc1ccc2c(CN(C)Cc3ccc(OC(F)F)cc3)cc(=O)oc2c1C | . | . | . | . | . | . | .
COc1ccc(C)cc1NC(=O)c1nnn(Cc2cccc(C(F)(F)F)c2)c1N | . | . | . | . | . | 85.4 | .
CC(=O)Nc1ccc(SCC(=O)c2cc(C)n(Cc3cccs3)c2C)cc1 | . | . | . | . | . | . | .
CSc1nc2ccc(NS(=O)(=O)c3ccc4c(c3)OCCO4)cc2s1 | . | . | . | . | 75.5 | 91.4 | 82.4
SMILES | VLA-4 inh | NR2E3 ag-1 | PG9 Ab binder | Rev-erbA mod | NR2E3 ag-2 | NR2E3 ag confirm | GAL4-VP16 luc
CC(=O)CC[C@H]1CC[C@]2(CCCN(C(=O)c3ccco3)C2)O1 | / | / | / | . | / | / | /
Cc1ccc(NC(=O)C2(C)CCN2C(=O)Cc2ccc(-c3ccccc3)cc2)cc1 (centres undefined) | / | / | . | . | . | 88 | .
O=C(C=P(c1ccccc1)(c1ccccc1)c1ccccc1)c1ccccc1-c1ccccc1C(=O)C=P(c1ccccc1)(c1ccccc1)c1ccccc1 | / | / | . | . | 98.4 | 99.5 | 87.4
Cc1cc2nc(-c3cccc(Cl)c3)c(Cc3ccccc3)n2c(C)c1Br | / | / | / | / | . | . | .
CCOC(=O)c1c(C)[nH]c(C(=O)OCC(=O)Nc2sccc2C(N)=O)c1C | . | . | . | . | . | . | .
Cc1ccc(N(C(=O)c2ccco2)C(C(=O)NC2CCCC2)c2cccnc2)cc1 (centres undefined) | . | . | . | . | . | / | /
CCOC(=O)[C@@]12CCCC3=C1N(CCC3)C(=O)[C@H]2CC(=O)NCc1ccc(C)o1 | / | / | / | . | / | / | /
COC(=O)Nc1nc(C)c(C(=O)c2ccccc2)s1 | . | . | . | . | . | / | /
Fc1ccccc1CNc1ncnc2sccc12 | . | . | . | . | 99.7 | 88.3 | 70.8
CCOc1ccc(-c2nc(CSCC(=O)NCC3CCCO3)c(C)o2)cc1 (centres undefined) | . | . | . | . | 104.4 | 92.5 | 87.2
CCC(CC)NC(=O)O[C@H]1CC[C@@]23CCCN2C(=O)CCC[C@H]3[C@H]1C | / | / | / | . | / | / | /
c1ccc(-c2nc3ccccn3c2NC2CCCC2)nc1 | . | . | . | . | . | . | .
CC(=O)c1c(C)oc2ccc(N(C(C)=O)S(=O)(=O)c3ccc(Br)cc3)cc12 | . | . | . | . | 89.9 | 90.4 | 72.6
CCOCCCNC(=O)c1c[nH]c2c(CC)cccc2c1=O | . | . | . | . | . | / | /
O=c1c(Cl)c(N2CCN(c3ccc(F)cc3)CC2)cnn1C12CC3CC(CC(C3)C1)C2 | . | . | . | . | . | 71.0 | .
c1ccc(C2CCC3(CC2)CCC3NCc2cccs2)cc1 (centres undefined) | / | / | / | . | / | / | /
CN(Cc1ccccc1)S(=O)(=O)c1cccc(C(=O)OCc2ccc(Oc3ccccc3)cc2)c1 | / | / | / | . | / | / | /
CCN(C1CCCCC1)S(=O)(=O)c1ccc(S(=O)(=O)NCc2ccncc2)cc1 | . | . | . | . | 91 | 88 | 74
Cc1ccc2[nH]c3c(c2c1)CCCC3NC(=O)CCl (centres undefined) | . | . | / | / | 87.7 | 89.0 | 72.5
COC(=O)c1ccc(Cn2ccc3ccc(-c4ccc5ccn(C(=O)c6ccccc6)c5c4)cc32)cc1 | / | / | / | . | / | / | /
COc1ccc(S(=O)(=O)Nc2ccc(Cc3ccncc3)cc2)cc1C | . | . | / | / | . | . | .
CNC(=O)c1cc(Oc2ccc(NC(=O)Nc3ccc(Cl)c(C(F)(F)F)c3)cc2)ccn1 | . | . | . | . | 92.1 | 98.9 | 81.3
O=Cc1ccc(O)c2ncccc12 | / | / | / | / | . | . | .
C(=Cc1cnc2ccccc2n1)c1ccc2c(c1)OCO2 | / | / | . | . | . | . | .
CCCCCCCCN1C(=O)[C@@H](CC(=O)NCc2cccc3ccccc23)C[C@@]2(C(=O)OC)C1=C[C@H](C(C)C)O[C@@H]2C1CC1 | / | / | / | . | / | / | /

Source: PubChem (several laboratories)
